The source of these data is ChEMBL document CHEMBL4680339, “Synthesis and bioevaluation of N-(3,4,5-trimethoxyphenyl)-1H-pyrazolo[3,4-b]pyridin-3-amines as tubulin polymerization inhibitors with anti-angiogenic effects” (Bioorg Med Chem, 2021).

The test system of one assay is HCT-116. Description: Antiproliferative activity against human HCT-116 cells assessed as reduction in cell growth incubated for 72 hrs by MTT assay. The assay is classed as functional, cell-based. The following applies: HCT-116, 72 h. The procedure, abridged:
(§1)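 Log-phase cells seeded at 5 × 10³/well and grown 24 h, then exposed to graded compound concentrations for 72 h. MTT (5 mg/mL) added for 4 h; formazan dissolved in DMSO and absorbance read at 490 nm. IC50 calculated from growth inhibition; means ± SD of triplicate experiments.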

Another assay deals with A549. As to the kind of experiment: Antiproliferative activity against human A549 cells assessed as reduction in cell growth incubated for 72 hrs by MTT assay. Conditions: A549, 72 h. The assay is classed as functional, cell-based. A digest of the protocol: as §1
Another assay deals with HeLa. Description: Antiproliferative activity against human HeLa cells assessed as reduction in cell growth incubated for 72 hrs by MTT assay. The format is functional, cell-based. The procedure, abridged:
as §1

The subject of a further assay is MCF7. As to the kind of experiment: Antiproliferative activity against human MCF7 cells assessed as reduction in cell growth incubated for 72 hrs by MTT assay. The assay is classed as functional, cell-based. The following applies: MCF7, 72 h. The procedure, abridged:
as §1
A general note: Formazan colour is commonly taken as a measure of viable cells.

The next assay deals with HepG2. As to the kind of experiment: Antiproliferative activity against human HepG2 cells assessed as reduction in cell growth incubated for 72 hrs by MTT assay. Conditions: HepG2, 72 h. The format is functional, cell-based. A digest of the protocol: as §1
A further assay has as its system WI-38. Description: Cytotoxicity against human WI-38 cells assessed as reduction in cell growth incubated for 72 hrs by MTT assay. The format is cell-based. The following applies: WI-38, 72 h. A digest of the protocol:
as §1

A short description of assay [1]: (§2) Inhibition of pig brain tubulin polymerization by spectrophotometric method. The assay is classed as tissue-based, Sus scrofa. A digest of the protocol:
(§3)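 Pig brain tubulin, purified by three assembly/disassembly cycles and phosphocellulose chromatography, mixed with compound at various concentrations. Buffer: PEM (100 mM PIPES, 1 mM MgCl₂, 1 mM EGTA) with 1 mM GTP and 5% glycerol. Polymerization followed at 37 °C by light scattering at 340 nm; plateau absorbance used for calculation.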

The next assay is filed under the species Sus scrofa. Described as §2. The format is tissue-based. The procedure, abridged:
as §3

In general, IC50 refers to the point on the concentration scale where inhibition reaches its midpoint. Regarding `CCN(c1cc(OC)c(OC)c(OC)c1)c1n[nH]c2nc(OC)ccc12`, the IC50 in the assay on HCT-116 worked out at 16.7 µM; in the assay on A549 it was 31.2 µM; with HeLa, 0.7 µM; in the assay with MCF7 it was 0.81 µM; with HepG2, 9.64 µM; in the assay on WI-38, 8.03 µM.

In the case of `COc1ccc2c(Nc3cc(OC)c(OC)c(OC)c3)nn(C)c2n1`, the IC50 is over 50 µM in the assay on HCT-116; over 50 µM in the assay with A549; 6.07 µM with HeLa; over 50 µM in the assay on MCF7; 6.24 µM with HepG2; 2.43 µM with WI-38.

For the compound `COc1ccc2c(Nc3cc(OC)c(OC)c(OC)c3)nn(C(C)C)c2n1`, the IC50 in the assay on HCT-116 worked out at 12 µM; with A549, 31.9 µM; in the assay on HeLa, 12.8 µM; in the assay with MCF7 it was 13.2 µM; with HepG2, 20 µM; in the assay on WI-38 it was 4.32 µM.

Consider `COc1ccc2c(N(CC(F)F)c3cc(OC)c(OC)c(OC)c3)n[nH]c2n1`, for which the IC50 in the assay with HCT-116 worked out at 0.47 µM; in the assay on A549, 2.42 µM; with HeLa it was 0.17 µM; in the assay with MCF7, 21.7 µM; in the assay on HepG2, 18.8 µM; in the assay with WI-38 it was 1.69 µM.

As for `COc1ccc2c(Nc3cc(OC)c(OC)c(OC)c3)nn(C3CCCC3)c2n1`, the IC50 in the assay on HCT-116 is over 50 µM; with A549 it was over 50 µM; in the assay on HeLa, 6.28 µM; with MCF7 it was 22.4 µM; with HepG2 it was over 50 µM; in the assay on WI-38, 73.8 µM.

In the case of `COc1ccc2c(N(CCF)c3cc(OC)c(OC)c(OC)c3)n[nH]c2n1`, the IC50 with HCT-116 came out at 0.12 µM; with A549 it was 0.2 µM; with HeLa, 0.012 µM; with MCF7, 0.102 µM; with HepG2 it was 5.79 µM; with WI-38, 16.5 µM. The same compound returned an IC50 in assay [1] of 55.7 µM. In addition, the inhibition entry in the assay listed under Sus scrofa is “Dose-dependent effect”.

As to `COc1ccc2c(N(Cc3ccccc3)c3cc(OC)c(OC)c(OC)c3)n[nH]c2n1`, the IC50 in the assay on HCT-116 was 3.37 µM; in the assay with A549 it was over 50 µM; with HeLa it was 3.19 µM; with MCF7, 10.3 µM; in the assay with HepG2, 7.38 µM; with WI-38, 1.67 µM.

Turning to `CCCN(c1cc(OC)c(OC)c(OC)c1)c1n[nH]c2nc(OC)ccc12`, the IC50 with HCT-116 is 5.97 µM; in the assay on A549, over 50 µM; in the assay on HeLa, 0.73 µM; with MCF7, 1.37 µM; in the assay on HepG2 it was 6.26 µM; in the assay with WI-38 it was 2.99 µM.

As to `COc1ccc2c(N(c3cc(OC)c(OC)c(OC)c3)C(C)C)n[nH]c2n1`, the IC50 was over 50 µM in the assay on HCT-116; over 50 µM with A549; 21.2 µM in the assay with HeLa; over 50 µM in the assay with MCF7; 24.5 µM in the assay on HepG2; 6.04 µM with WI-38.

For `COCCN(c1cc(OC)c(OC)c(OC)c1)c1n[nH]c2nc(OC)ccc12`, the IC50 in the assay on HCT-116 was 3.66 µM; with A549, 31.8 µM; in the assay with HeLa, 1.77 µM; in the assay with MCF7, 1.72 µM; in the assay with HepG2, over 50 µM; in the assay on WI-38, 30.9 µM.

For `COc1ccc2c(N(c3cc(OC)c(OC)c(OC)c3)C3CCCC3)n[nH]c2n1`, the IC50 with HCT-116 is 26.2 µM; in the assay on A549 it was 22.7 µM; in the assay with HeLa, 28.4 µM; in the assay on MCF7 it was over 50 µM; in the assay on HepG2, over 50 µM; in the assay with WI-38 it was 10.4 µM.

With `COc1ccc2c(N(C)c3cc(OC)c(OC)c(OC)c3)nn(C)c2n1`, the IC50 with HCT-116 is over 50 µM; in the assay on A549, over 50 µM; in the assay on HeLa it was 0.59 µM; in the assay with MCF7, over 50 µM; with HepG2, 2.52 µM; in the assay on WI-38, 22.8 µM.

For `COc1ccc(/C=C\c2cc(OC)c(OC)c(OC)c2)cc1O` [COMBRETASTATIN A4], the IC50 worked out at 0.029 µM with HCT-116; 0.058 µM in the assay with A549; 0.005 µM with HeLa; 0.034 µM in the assay on MCF7; 0.28 µM in the assay with HepG2; 31.6 µM in the assay with WI-38.

On to `COc1ccc2c(Nc3cc(OC)c(OC)c(OC)c3)nn(-c3ccccc3)c2n1`, for which the IC50 was over 50 µM in the assay on HCT-116; over 50 µM in the assay with A549; 22.5 µM with HeLa; over 50 µM in the assay with MCF7; 38.8 µM in the assay on HepG2; 12.6 µM in the assay on WI-38.

As to `COc1ccc2c(N(c3cc(OC)c(OC)c(OC)c3)C3CCCC3)nn(C3CCCC3)c2n1`, the IC50 in the assay on HCT-116 is over 50 µM; with A549, over 50 µM; with HeLa, over 50 µM; in the assay on MCF7 it was over 50 µM; in the assay on HepG2 it was over 50 µM; with WI-38, 138 µM.

For the compound `COc1ccc2c(N(CC3CC3)c3cc(OC)c(OC)c(OC)c3)n[nH]c2n1`, the IC50 with HCT-116 is 2.18 µM; in the assay on A549, 20.6 µM; with HeLa, 0.18 µM; in the assay with MCF7, 2.35 µM; with HepG2 it was 5.46 µM; with WI-38, 1.29 µM.
